Experiment [1] addresses Nitric oxide synthase, inducible (Rattus norvegicus) (UniProt Q06518). Put plainly: Inhibition of Wistar rat NOS2 assessed as L-[3H]citrulline formation at 1 mM by liquid scintillation counting relative to control in presence of EDTA. In a few lines: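 NOS-II source: lung homogenate (0.1 g/mL, Tris/DTT/protease inhibitors, pH 7.6, 2500g supernatant) from male Wistar rats 6 h after iv LPS 10 mg/kg in saline. 10 µL sample incubated 30 min at 37 °C with 10 µM L-arginine plus 40 nM L-3H-arginine, H4-biopterin, FAD, CaCl2, 10 mM EDTA; NADPH started reaction. Compound 1 mM; three experiments in triplicate; mean ± SEM.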

For experiment [2], the target named is T1, Nitric oxide synthase 1 (Homo sapiens, UniProt P29475). Put plainly: Inhibition of NOS1.
T1 sequence (P29475 whole entry): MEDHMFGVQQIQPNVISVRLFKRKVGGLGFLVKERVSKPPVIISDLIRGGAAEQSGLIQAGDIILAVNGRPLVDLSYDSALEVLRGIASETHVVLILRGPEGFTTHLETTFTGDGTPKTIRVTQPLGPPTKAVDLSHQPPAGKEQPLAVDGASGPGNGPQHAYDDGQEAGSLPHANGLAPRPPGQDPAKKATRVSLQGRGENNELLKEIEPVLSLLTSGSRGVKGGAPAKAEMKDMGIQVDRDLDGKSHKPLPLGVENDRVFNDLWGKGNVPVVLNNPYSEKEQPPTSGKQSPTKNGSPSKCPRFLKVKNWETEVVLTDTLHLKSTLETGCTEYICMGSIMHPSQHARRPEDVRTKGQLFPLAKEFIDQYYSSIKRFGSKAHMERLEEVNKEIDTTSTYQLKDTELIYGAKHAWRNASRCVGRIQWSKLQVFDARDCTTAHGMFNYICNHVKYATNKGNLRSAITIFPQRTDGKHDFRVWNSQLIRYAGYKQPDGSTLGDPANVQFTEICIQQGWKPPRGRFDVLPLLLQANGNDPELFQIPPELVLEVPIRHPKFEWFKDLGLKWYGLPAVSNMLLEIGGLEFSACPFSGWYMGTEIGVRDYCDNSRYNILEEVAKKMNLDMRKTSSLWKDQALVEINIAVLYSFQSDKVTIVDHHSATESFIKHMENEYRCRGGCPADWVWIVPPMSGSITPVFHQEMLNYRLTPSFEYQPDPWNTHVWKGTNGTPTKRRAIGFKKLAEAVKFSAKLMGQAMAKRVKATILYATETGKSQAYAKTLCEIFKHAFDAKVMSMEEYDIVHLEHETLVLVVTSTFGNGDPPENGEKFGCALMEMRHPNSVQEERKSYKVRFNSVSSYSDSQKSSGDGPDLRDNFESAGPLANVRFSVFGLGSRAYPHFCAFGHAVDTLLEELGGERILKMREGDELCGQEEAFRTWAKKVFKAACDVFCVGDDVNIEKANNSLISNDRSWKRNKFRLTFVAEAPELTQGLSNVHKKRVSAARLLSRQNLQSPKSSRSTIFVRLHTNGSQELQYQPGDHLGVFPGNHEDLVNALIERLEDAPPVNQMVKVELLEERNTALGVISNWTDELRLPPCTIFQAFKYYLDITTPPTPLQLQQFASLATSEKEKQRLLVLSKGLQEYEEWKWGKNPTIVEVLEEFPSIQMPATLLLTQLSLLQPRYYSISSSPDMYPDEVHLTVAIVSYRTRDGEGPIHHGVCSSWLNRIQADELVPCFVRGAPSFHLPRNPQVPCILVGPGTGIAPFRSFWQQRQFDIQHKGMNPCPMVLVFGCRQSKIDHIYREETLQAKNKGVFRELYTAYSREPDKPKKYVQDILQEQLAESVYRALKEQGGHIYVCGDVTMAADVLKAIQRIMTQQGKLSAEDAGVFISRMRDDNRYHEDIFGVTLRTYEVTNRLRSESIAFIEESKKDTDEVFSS
The target in experiment [3] is T1, Nitric oxide synthase 1. The experiment in a line: Inhibition of recombinant NOS1 assessed as citrulline formation.
Experiment [4] concerns the target Nitric oxide synthase, inducible (Homo sapiens, UniProt P35228). Put plainly: Inhibition of NOS2. In outline:
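NOS-II source was lung homogenate (2500g supernatant) from male Wistar rats killed 6 h after iv LPS 10 mg/kg. Incubation ran 30 min at 37 °C, pH 7.6, with 10 µM L-arginine, 40 nM L-3H-arginine, cofactors and 0.75 mM NADPH, plus 10 mM EDTA to exclude NOS-I. Read-out was 3H-citrulline formed. Compounds were tested at 1 mM, or 0.1–1 mM for dose-response, in three experiments run in triplicate.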

For experiment [5], the target named is Nitric oxide synthase, inducible (Rattus norvegicus) (UniProt Q06518). Put plainly: Inhibition of Wistar rat NOS2 assessed as L-[3H]citrulline formation by liquid scintillation counting relative to control in presence of EDTA. In a few lines: (§1)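 Lung homogenate (0.1 g/mL, pH 7.6 Tris with protease inhibitors, 2500g supernatant) from male Wistar rats given 10 mg/kg LPS iv in saline 6 h before. L-3H-arginine (40 nM, plus 10 µM L-arginine) to L-3H-citrulline conversion, 0.75 mM NADPH, 30 min at 37 °C, 10 mM EDTA. Compound at 0.1, 0.5 or 1 mM. Three experiments in triplicate.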
Nitric oxide synthase, inducible (Rattus norvegicus), sequence (Q06518 whole entry): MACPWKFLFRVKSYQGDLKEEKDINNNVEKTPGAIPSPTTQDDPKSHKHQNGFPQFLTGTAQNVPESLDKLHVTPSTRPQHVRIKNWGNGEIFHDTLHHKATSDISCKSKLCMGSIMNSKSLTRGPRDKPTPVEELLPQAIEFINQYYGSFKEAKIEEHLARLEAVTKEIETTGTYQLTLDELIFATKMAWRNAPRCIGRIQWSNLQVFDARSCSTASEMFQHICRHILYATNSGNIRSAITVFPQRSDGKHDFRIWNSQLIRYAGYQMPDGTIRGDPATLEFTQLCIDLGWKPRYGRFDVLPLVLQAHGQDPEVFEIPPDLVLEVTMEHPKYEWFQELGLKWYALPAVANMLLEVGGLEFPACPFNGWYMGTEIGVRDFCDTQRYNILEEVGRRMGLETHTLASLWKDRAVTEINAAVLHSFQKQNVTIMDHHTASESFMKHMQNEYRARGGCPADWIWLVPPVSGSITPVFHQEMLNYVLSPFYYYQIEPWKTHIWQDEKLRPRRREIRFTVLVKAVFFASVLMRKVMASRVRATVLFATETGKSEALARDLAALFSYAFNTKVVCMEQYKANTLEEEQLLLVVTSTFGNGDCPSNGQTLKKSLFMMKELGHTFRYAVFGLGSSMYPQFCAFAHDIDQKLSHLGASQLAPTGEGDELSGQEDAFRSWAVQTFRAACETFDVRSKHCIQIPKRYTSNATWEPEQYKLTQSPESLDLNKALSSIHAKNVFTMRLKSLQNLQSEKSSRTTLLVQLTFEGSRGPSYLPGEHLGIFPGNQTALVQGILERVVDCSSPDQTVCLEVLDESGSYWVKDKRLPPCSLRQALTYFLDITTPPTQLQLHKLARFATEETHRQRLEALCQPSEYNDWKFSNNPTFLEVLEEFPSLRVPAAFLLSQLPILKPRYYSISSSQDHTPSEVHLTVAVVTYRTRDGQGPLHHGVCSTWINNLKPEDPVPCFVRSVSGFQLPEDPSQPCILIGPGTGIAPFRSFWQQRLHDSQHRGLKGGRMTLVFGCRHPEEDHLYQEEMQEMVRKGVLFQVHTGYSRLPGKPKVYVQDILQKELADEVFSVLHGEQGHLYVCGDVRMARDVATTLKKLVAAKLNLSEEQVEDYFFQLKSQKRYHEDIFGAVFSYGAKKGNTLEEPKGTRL

Experiment [6] has the same target. Put plainly: Inhibition of Wistar rat NOS2 assessed as enzyme activity at 0.5 mM by liquid scintillation counting relative to control in presence of EDTA. Also noted: scale not given: the % may be the effect or the level left. In outline:
as §1

Experiment [7] has the same target. Put plainly: Inhibition of Wistar rat NOS2 assessed as enzyme activity at 0.1 mM by liquid scintillation counting relative to control in presence of EDTA. The arrangement: scale not given: the % may be the effect or the level left. In a few lines:
as §1

The target is the same in experiment [8]. Put plainly: Inhibition of Wistar rat NOS2 assessed as enzyme activity at 1 mM by liquid scintillation counting relative to control in presence of EDTA. Also noted: scale not given: the % may be the effect or the level left. In outline: as §1

Structures are written as SMILES.

Nitric oxide synthase, inducible, sequence (P35228 whole entry): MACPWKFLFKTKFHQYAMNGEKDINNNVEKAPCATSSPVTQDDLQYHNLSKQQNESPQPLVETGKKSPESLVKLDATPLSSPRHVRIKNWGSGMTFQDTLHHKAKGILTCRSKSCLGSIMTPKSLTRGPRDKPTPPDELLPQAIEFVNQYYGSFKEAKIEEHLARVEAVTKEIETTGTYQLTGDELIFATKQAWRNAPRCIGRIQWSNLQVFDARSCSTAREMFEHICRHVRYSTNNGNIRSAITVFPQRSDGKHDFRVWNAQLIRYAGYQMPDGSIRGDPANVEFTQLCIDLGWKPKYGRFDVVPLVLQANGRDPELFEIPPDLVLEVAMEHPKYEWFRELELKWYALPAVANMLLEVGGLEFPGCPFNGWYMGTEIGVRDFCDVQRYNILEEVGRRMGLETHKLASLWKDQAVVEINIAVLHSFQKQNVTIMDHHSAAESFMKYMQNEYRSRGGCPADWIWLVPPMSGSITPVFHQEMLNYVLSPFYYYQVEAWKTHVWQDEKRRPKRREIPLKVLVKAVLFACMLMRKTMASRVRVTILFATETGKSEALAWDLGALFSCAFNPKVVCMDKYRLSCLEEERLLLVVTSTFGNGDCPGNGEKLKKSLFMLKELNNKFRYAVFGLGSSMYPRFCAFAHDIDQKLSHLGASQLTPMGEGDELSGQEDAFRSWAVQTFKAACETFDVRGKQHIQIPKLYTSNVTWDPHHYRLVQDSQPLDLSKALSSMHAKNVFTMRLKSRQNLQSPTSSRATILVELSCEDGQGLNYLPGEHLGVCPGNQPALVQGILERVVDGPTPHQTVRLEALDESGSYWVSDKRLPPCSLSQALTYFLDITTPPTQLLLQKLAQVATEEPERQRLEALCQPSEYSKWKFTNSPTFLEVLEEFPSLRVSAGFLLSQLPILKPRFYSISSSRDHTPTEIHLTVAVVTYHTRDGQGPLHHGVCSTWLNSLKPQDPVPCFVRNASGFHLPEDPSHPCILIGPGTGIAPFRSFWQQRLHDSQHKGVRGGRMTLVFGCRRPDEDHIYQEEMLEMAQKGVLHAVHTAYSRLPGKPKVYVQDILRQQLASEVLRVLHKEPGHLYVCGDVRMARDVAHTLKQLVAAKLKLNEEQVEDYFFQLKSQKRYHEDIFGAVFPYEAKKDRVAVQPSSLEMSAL

The term inhibition denotes the relative decrease from the control value, in per cent. Regarding `Cn1ncc2cccc([N+](=O)[O-])c21`, in experiment [1], the inhibition came to 25%.

By IC50 is commonly meant the concentration that gives 50% inhibition. At Nitric oxide synthase 1 [2], `Clc1cccc2[nH]ncc12` returned an IC50 of 44 µM.

Turning to `Brc1ccc2cn[nH]c2c1`, the IC50 at Nitric oxide synthase 1 [2] was 4.3 µM.

`O=[N+]([O-])c1cccc2[nH]ncc12` came in with an IC50 on Nitric oxide synthase 1 [2] of 3.1 µM.

`Brc1cccc2[nH]ncc12` yielded an IC50 against Nitric oxide synthase 1 [2] of 2.4 µM.

As for `Fc1c(F)c(F)c2c(-c3ccccc3)n[nH]c2c1F`, in experiment [1], the inhibition was found to be 37%.

On to `Cn1cc2cccc([N+](=O)[O-])c2n1`, for which the inhibition in experiment [1] turned out to be 36%.

With `Nc1ccc2cn[nH]c2c1`, the IC50 at Nitric oxide synthase 1 [3] is more than 1000 µM.

For `CC1(C)CC(=O)c2cn[nH]c2C1`, the inhibition in experiment [1] is 2%.

Take `Clc1ccc2cn[nH]c2c1`: the IC50 on Nitric oxide synthase 1 [2] amounted to 22 µM.

For `Cc1n[nH]c2c1C(=O)CC(C)(C)C2`, the inhibition in experiment [1] was determined as 22%.

Consider `Clc1n[nH]c2ccccc12`, for which, on Nitric oxide synthase 1 [3], the IC50 was 100 µM.

In the case of `CC12CCC(C3C=NN=C31)C2(C)C` (racemic), the inhibition in experiment [1] amounted to 20%.

Consider `O=C1CCCc2[nH]ncc21`, for which, in experiment [1], the inhibition came out at 23%.

On to `O=[N+]([O-])c1ccc2[nH]ncc2c1`, for which the 50% inhibitory concentration (IC50) against Nitric oxide synthase 1 [2] was 47 µM.

Turning to `Oc1n[nH]c2c(F)c(F)c(F)c(F)c12`, the inhibition in experiment [1] was determined as 6%.

`Brc1cccc2cn[nH]c12`: 14 µM corresponded to half-maximal inhibition at Nitric oxide synthase 1 [2] (IC50).

In the case of `Clc1cccc2cn[nH]c12`, the IC50 on Nitric oxide synthase 1 [2] turned out to be 4.2 µM.

For the compound `Brc1ccc2[nH]ncc2c1`, the IC50 on Nitric oxide synthase 1 [2] worked out at 72 µM.

Compound `O=[N+]([O-])c1ccc2c(Cl)n[nH]c2c1` had an IC50 on Nitric oxide synthase 1 [2] of 158 µM.

Turning to `Cn1nc2c([N+](=O)[O-])cccc2c1Br`, the inhibition in experiment [1] stood at 7%.

As to `CCc1n[nH]c2ccccc12`, the IC50 at Nitric oxide synthase 1 [3] is 310 µM.

Turning to `Cc1n[nH]c2c(F)c(F)c(F)c(F)c12`, the inhibition in experiment [1] is 83%.

Turning to `Cn1nc(Br)c2cccc([N+](=O)[O-])c21`, in experiment [1], the inhibition was determined as 10%.

As for `Cc1n[nH]c2c1C(=O)CCC2`, the inhibition in experiment [1] is 4%.

`O=[N+]([O-])c1cccc2cn[nH]c12` [7-NITROINDAZOLE] showed an IC50 in experiment [4] of 5.8 µM. In addition, the inhibition in experiment [1] was determined as 84%.

On to `Fc1c(F)c(F)c(-c2n[nH]c3c(F)c(F)c(F)c(F)c23)c(F)c1F`, for which the inhibition result is “Dose-dependent effect” in experiment [5] and 80% in experiment [1]. Besides, the Activity in experiment [6] is 58%; in experiment [7], 90%; in experiment [8] it was 20%. In experiment [4], the IC50 was 400 µM.

As to `Fc1c(F)c(F)c2c(C(F)(F)F)n[nH]c2c1F`, the inhibition in experiment [1] was determined as 21%.

As for `O=[N+]([O-])c1cccc2c(Br)n[nH]c12`, the IC50 in experiment [4] came out at 0.29 µM; against Nitric oxide synthase 1 [2] it was 0.17 µM. For the same compound, the inhibition in experiment [1] amounted to 97%.

Take `Ic1cccc2[nH]ncc12`: inhibition against Nitric oxide synthase 1 [2] was half-maximal at 17 µM (IC50).

Take `Nc1ccc2[nH]ncc2c1`: the IC50 on Nitric oxide synthase 1 [3] was more than 1000 µM.

With `Nc1cccc2cn[nH]c12`, the IC50 on Nitric oxide synthase 1 [3] is 115 µM.

With `Clc1ccc2[nH]ncc2c1`, it took 59 µM to reach half-maximal inhibition at Nitric oxide synthase 1 [2] (IC50).

Turning to `O=c1[nH][nH]c2ccccc12`, the IC50 on Nitric oxide synthase 1 [3] was more than 1000 µM.

As to `O=[N+]([O-])c1ccc2cn[nH]c2c1`, the IC50 on Nitric oxide synthase 1 [2] came out at 32 µM.

`c1ccc2[nH]ncc2c1` [INDAZOLE]: at Nitric oxide synthase 1 [3], the IC50 was 178 µM.

At Nitric oxide synthase 1 [2], `Ic1ccc2[nH]ncc2c1` registered an IC50 of 37 µM.
